Experimental data collected from several papers.
Compare with care: the assays were run in different laboratories.
Target: Kappa-type opioid receptor (OPRK1, Homo sapiens, UniProt P41145)
Read-out: ligand displacement
Concentration: 10 µM

| SMILES | assay | setting | inhibition [%] |
| --- | --- | --- | --- |
| c1ccc(C(NCCNC(c2ccccc2)c2ccccc2)c2ccccc2)cc1 | – | – | 88 |
| C[C@@H]1N=C(c2ccccc2F)c2cc(Br)ccc2-n2cnc(C(=O)O)c21 | radioligand | – | 62.8 |
| CC(C)N1CCC[C@H]1CNC(=O)c1cn(C2CCCC2)c(=O)c2c1c1ccccc1n2C | radioligand | – | 5 |
| c1ccc(C2CCN(c3cnc4c(N5CCOCC5)nccn34)CC2)cc1 | – | – | 6.44 |
| COCc1c(-c2cc3cc(C)cc(OC)c3s2)c2c(N)ncnn2c1CN1CCNC(=O)C1 | radioligand | – | 17 |
| C[C@@H]1C[C@H]2O[C@@H]2/C=C\C=C\C(=O)Cc2c(Cl)c(O)cc(O)c2C(=O)O1 | radioligand | cell membranes | -56 |
| CCc1ccccc1C(=O)Nc1n[nH]c2c(C)c(F)c(C3C(C#N)=C(C)N(C)C(C)=C3C#N)cc12 | – | – | 16.1 |
| C[C@H](C(=O)N[C@H]1COc2ccccc2[C@@H]1S(C)(=O)=O)c1ccc(F)cc1 | – | – | 1 |
| Clc1ccc2c(C3CCN(CCc4c[nH]c5ccccc45)CC3)c[nH]c2c1 | radioligand | – | 79 |
| COc1ccc(C(=O)NCc2cc(C(C)C)no2)cc1OC1CCN(C)CC1 | radioligand | – | 22 |
